For test [1], the target named is T1, Free fatty acid receptor 1 (Homo sapiens, UniProt O14842). Description: Agonist activity at FFAR1 expressed in HEK-EM293 cells assessed as calcium influx by FLIPR assay. It counts as functional, cell-based. The settings on record: for Activity: HEK293.
For test [2], the target named is T1, Free fatty acid receptor 1. Kind of test: Activity at FFAR1 expressed in HEK-EM293 cells assessed as calcium influx relative to GW-9508 by FLIPR assay. It is filed as functional, cell-based. More on the design: concentration or dose not given beside the values. The settings on record: HEK293.
Test [3] has as its target Free fatty acid receptor 1 (Homo sapiens, UniProt O14842, L186F). Description: Activity at FFAR1 L186F mutant expressed in HEK-EM293 cells assessed as calcium influx by FLIPR assay. It is filed as functional, cell-based, HEK293. In a few lines: (§1)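 Mutant or wild-type FFAR1 cDNA transiently transfected (lipofectamine LTX/PLUS) into HEK-EM 293 cells. Cells seeded at 60 000/well one day before, then loaded with Calcium4 dye in HEPES (20 mM)-buffered HBSS. Intracellular calcium flux read by FLIPR after agonist addition; EC50 from concentration-response curves.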

The target in test [4] is T1, Free fatty acid receptor 1. Description: Activity at FFAR1 expressed in HEK-EM293 cells assessed as calcium influx by FLIPR assay. It counts as functional, cell-based, HEK293.
Test [5] concerns the target Free fatty acid receptor 1 (Homo sapiens, UniProt O14842, H86F). Kind of test: Activity at FFAR1 H86F mutant expressed in HEK-EM293 cells assessed as calcium influx by FLIPR assay. It counts as functional, cell-based, HEK293. In a few lines:
as §1

For test [6], the target named is Free fatty acid receptor 1 (Homo sapiens, UniProt O14842, R183A). Kind of test: Activity at FFAR1 R183A mutant expressed in HEK-EM293 cells assessed as calcium influx by FLIPR assay. It is filed as functional, cell-based, HEK293. In a few lines: as §1
The target of test [7] is Free fatty acid receptor 1 (Homo sapiens, UniProt O14842, H137F). Description: Activity at FFAR1 H137F mutant expressed in HEK-EM293 cells assessed as calcium influx by FLIPR assay. It is filed as functional, cell-based, HEK293. In a few lines: as §1
The target in test [8] is Free fatty acid receptor 1 (Homo sapiens, UniProt O14842, N244A). Kind of test: Activity at FFAR1 N244A mutant expressed in HEK-EM293 cells assessed as calcium influx by FLIPR assay. It counts as functional, cell-based, HEK293. In a few lines: as §1
For test [9], the target named is T1, Free fatty acid receptor 1. Kind of test: Antagonist activity at FFAR1 expressed in HEK-EM293 cells assessed as inhibition calcium influx by FLIPR assay. It counts as functional, cell-based, HEK293.
The nature of test [10]: Antagonist activity at TRH receptor 1 expressed in HEK-EM293 cells assessed as inhibition of thyrotropin-releasing hormone-stimulated calcium influx at 30 uM by FLIPR assay. It is filed as functional. The settings on record: HEK293. In a few lines:
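HEK-EM 293 cells stably expressing TRH-R1, grown with 200 µg/mL hygromycin and loaded with Calcium4. Pre-incubated with compound, up to 30 µM, then stimulated with TRH. Inhibition of the FLIPR calcium response measured.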

In test [11] the target is T1, Free fatty acid receptor 1. Description: Antagonist activity at FFAR1 expressed in HEK-EM293 cells assessed as linoleic acid-stimulated calcium influx after 30 mins by FLIPR assay. It counts as functional, cell-based. The settings on record: HEK293.

Calls of active or inactive are those of the source. The calls are words filed in the database; no cut-off is given here.

T1 sequence (O14842 whole entry): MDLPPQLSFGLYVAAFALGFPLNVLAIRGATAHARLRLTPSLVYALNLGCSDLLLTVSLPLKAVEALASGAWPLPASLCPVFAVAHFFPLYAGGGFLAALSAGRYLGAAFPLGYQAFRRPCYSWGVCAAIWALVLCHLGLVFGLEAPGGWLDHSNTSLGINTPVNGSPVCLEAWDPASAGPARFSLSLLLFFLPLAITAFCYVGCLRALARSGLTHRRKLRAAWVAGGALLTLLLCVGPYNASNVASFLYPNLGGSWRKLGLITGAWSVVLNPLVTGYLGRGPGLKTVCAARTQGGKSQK
Chain of Free fatty acid receptor 1 (Homo sapiens, UniProt O14842, H137F) (O14842 whole entry H137F): as the sequence (O14842 whole entry) above, with H137F counted along it
Chain of Free fatty acid receptor 1 (Homo sapiens, UniProt O14842, L186F) (O14842 whole entry L186F): as the sequence (O14842 whole entry) above, with L186F counted along it
Chain of Free fatty acid receptor 1 (Homo sapiens, UniProt O14842, R183A) (O14842 whole entry R183A): as the sequence (O14842 whole entry) above, with R183A counted along it
Chain of Free fatty acid receptor 1 (Homo sapiens, UniProt O14842, N244A) (O14842 whole entry N244A): as the sequence (O14842 whole entry) above, with N244A counted along it
Chain of Free fatty acid receptor 1 (Homo sapiens, UniProt O14842, H86F) (O14842 whole entry H86F): as the sequence (O14842 whole entry) above, with H86F counted along it

With `O=C(O)CCN1C(=O)/C(=C\c2cccc3ccccc23)SC1=S`, in test [1], the result was inactive.

On to `O=C(O)CCCN1C(=O)/C(=C\c2ccco2)SC1=S`, for which, in test [1], the concentration for a half-maximal effect (EC50) (in general, the concentration needed to bring the measured effect to its halfway point) is 16.8 µM. Also, the Activity in [2] amounted to 44%.

As to `O=C(O)CCCCCN1C(=O)/C(=C\c2cccs2)SC1=S`, the EC50 was 7.6 µM in test [1]; 3.2 µM in test [3]; 6.6 µM in test [4]; above 10 µM in test [5]; above 30 µM in test [6]; 7.8 µM in test [7]. Moreover, in test [8], the EC50 is above 30 µM. In addition, the Activity in test [2] was 59%.

For `COc1ccc(CSc2nnc(SCc3ccc(C(=O)O)cc3)s2)cc1`, the EC50 in [1] turned out to be 15.1 µM. The Activity in [2] was 40%.

Turning to `O=C(O)c1cccc(NCc2cccc(OCc3ccccc3)c2)c1`, in test [1], the half-maximal effective concentration (EC50) was 8.2 µM. The Activity in test [2] was found to be 52%.

In the case of `COc1ccc(CNC(=O)[C@H](C)c2ccc([N+](=O)[O-])cc2)cc1`, in [1], the outcome was inactive.

As to `O=C(O)CSc1nnc(SCc2cccc3ccccc23)s1`, the concentration for a half-maximal effect (EC50) in test [1] is 3.6 µM; in [3], 0.97 µM; in test [4], 1.8 µM; in [5], at least 100 µM; in [6], at least 100 µM; in test [7], 4.3 µM. The EC50 in [8] was at least 100 µM. Besides, the Activity in test [2] was 100%.

In the case of `COc1ccc(CNC(=O)/C=C\c2ccc([N+](=O)[O-])cc2)cc1`, the outcome in [1] was inactive.

On to `C=CCOc1ccc(CNc2cccc(C(=O)O)c2)cc1`, for which the EC50 in test [1] is 14.5 µM. The Activity in test [2] was determined as 49%.

`O=C(O)CCN1C(=O)/C(=C\c2ccncc2)SC1=S`: the outcome in test [1] was inactive.

Take `O=C(O)CCCN1C(=O)/C(=C\c2ccc3c(c2)OCO3)SC1=S`: the outcome in [1] was Active.

In the case of `O=C(O)CCN1C(=O)/C(=C\c2c[nH]c3ccccc23)SC1=S`, the result in [1] was inactive.

For the molecule `O=C(O)CCCN1C(=O)/C(=C\c2cccs2)SC1=S`, the half-maximal effective concentration (EC50) in test [1] was determined as 19 µM. Besides, the Activity in [2] came out at 43%.

For the molecule `COC(=O)CSc1nnc(SCc2ccccc2)s1`, the EC50 in test [1] was determined as 16.7 µM. In addition, in test [2], the Activity was 41%.

As for `O=C(O)CCCN1C(=O)/C(=C\c2ccc(F)cc2)SC1=S`, the half-maximal effective concentration (EC50) in [1] was 22.6 µM. In addition, the Activity in test [2] was determined as 26%.

Turning to `O=C(Nc1ccccc1)c1cccc(Oc2ccc([N+](=O)[O-])cc2)c1`, the IC50 (in general, the concentration that gives 50% inhibition) in test [9] is 5.3 µM.

As to `O=C(c1ccccc1)c1ccc(NC(=O)c2ccccc2C(=O)O)cc1`, in test [1], the outcome was inactive.

For `O=C(O)c1ccc(NC(=O)c2ccc(C(=O)c3ccccc3)cc2)cc1`, in test [1], the EC50 turned out to be 16.1 µM. The Activity in test [2] is 56%.

Regarding `O=C(O)c1ccc(NCc2ccc3c(c2)OCO3)cc1`, in [1], the EC50 turned out to be 24.6 µM. In addition, the Activity in test [2] turned out to be 50%.

As for `O=C(Nc1ccc(OCc2ccccc2)cc1)c1cccc([N+](=O)[O-])c1`, in test [1], the result was inactive.

Take `O=C(O)CCCCCN1C(=O)/C(=C\c2cccc3ccccc23)SC1=S`: the EC50 in [1] was 12.2 µM. In test [2], the Activity was 100%.

For the molecule `O=C(NCc1cccc(Oc2ccccc2)c1)c1ccc([N+](=O)[O-])cc1`, the inhibition (usually the drop in the measured response relative to a control, in per cent) at 30 µM in test [10] amounted to 30%. The result in [11] was Active. Further, the 50% inhibitory concentration (IC50) in test [9] was found to be 2.8 µM.

Source of the values: ChEMBL document CHEMBL1140737, “Discovery of novel agonists and antagonists of the free fatty acid receptor 1 (FFAR1) using virtual screening” (J Med Chem, 2008).
